Assay results as given in ChEMBL document CHEMBL5634114, “Galantamine-memantine hybrids for Alzheimer's disease: The influence of linker rigidity in biological activity and pharmacokinetic properties” (Eur J Med Chem, 2023).
Converted amounts (≈) assume the structure as drawn.

Tests used:
[1] = target: Acetylcholinesterase (Homo sapiens, UniProt P22303); test: Inhibition of recombinant human AChE using acetylthiocholine as substrate preincubated for 20 mins followed by substrate addition measured for 3 mins by Ellman's method
Sequence of Acetylcholinesterase (P22303 whole entry): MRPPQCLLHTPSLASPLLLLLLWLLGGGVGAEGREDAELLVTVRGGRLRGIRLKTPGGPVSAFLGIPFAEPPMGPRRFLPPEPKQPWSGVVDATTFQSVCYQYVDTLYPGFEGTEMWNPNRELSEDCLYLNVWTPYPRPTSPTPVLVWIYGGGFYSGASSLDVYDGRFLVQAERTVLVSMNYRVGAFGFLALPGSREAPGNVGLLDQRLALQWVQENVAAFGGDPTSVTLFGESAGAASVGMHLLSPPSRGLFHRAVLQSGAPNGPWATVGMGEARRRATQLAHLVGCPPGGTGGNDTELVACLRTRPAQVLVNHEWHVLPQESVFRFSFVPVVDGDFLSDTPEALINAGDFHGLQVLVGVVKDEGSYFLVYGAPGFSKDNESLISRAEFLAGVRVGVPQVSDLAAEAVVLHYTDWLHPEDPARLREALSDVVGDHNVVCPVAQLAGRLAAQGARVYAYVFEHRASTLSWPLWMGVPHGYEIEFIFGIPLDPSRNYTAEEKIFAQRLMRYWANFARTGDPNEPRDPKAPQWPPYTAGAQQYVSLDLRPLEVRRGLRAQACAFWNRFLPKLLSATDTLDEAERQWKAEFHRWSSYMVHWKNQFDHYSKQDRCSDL
Outline: (§1)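 Ellman assay at 37 °C in 0.1 M phosphate buffer pH 8.0 with 340 µM DTNB and 0.02 U/mL enzyme (recombinant human AChE or human serum BChE). Inhibitor at increasing concentrations was preincubated with enzyme for 20 min before adding 550 µM acetylthiocholine (AChE) or butyrylthiocholine (BChE). Absorbance at 412 nm was monitored for 3 min, with a blank lacking enzyme. Triplicates; IC50 from log concentration–inhibition curves; at least two experiments.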

[2] = target: Cholinesterase (Homo sapiens, UniProt P06276); test: Inhibition of human serum BChE using butyrylthiocholine as substrate preincubated for 20 mins followed by substrate addition measured for 3 mins by Ellman's method; type: cell-free; outline: as §1
Sequence of Cholinesterase (P06276 whole entry): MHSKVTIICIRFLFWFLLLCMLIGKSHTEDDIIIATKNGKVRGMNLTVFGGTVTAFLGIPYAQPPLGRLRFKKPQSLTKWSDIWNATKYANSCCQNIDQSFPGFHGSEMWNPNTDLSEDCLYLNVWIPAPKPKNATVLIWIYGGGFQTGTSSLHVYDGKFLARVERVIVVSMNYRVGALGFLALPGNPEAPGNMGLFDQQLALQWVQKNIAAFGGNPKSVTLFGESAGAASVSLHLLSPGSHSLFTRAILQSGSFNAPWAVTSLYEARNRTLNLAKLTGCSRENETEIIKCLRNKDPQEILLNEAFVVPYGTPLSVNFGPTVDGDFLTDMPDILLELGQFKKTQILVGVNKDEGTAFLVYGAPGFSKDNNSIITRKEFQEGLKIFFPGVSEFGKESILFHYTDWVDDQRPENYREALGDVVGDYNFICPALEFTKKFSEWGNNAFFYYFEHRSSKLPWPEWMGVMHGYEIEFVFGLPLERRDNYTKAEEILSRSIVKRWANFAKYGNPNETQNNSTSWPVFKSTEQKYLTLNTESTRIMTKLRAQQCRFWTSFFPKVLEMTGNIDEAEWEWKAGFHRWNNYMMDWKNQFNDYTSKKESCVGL

[3] = target: Glutamate NMDA receptor; Grin1/Grin2a (Rattus norvegicus, UniProt P35439+Q00959); test: Inhibition of NMDA/glycine-activated rat GluN1/Glu2A expressed in xenopus laevis oocytes at -75 mV holding potential by voltage clamp method; type: cell-based, Oocyte
Sequence of Glutamate NMDA receptor; Grin1/Grin2a (Q00959 whole entry, other chains not shown): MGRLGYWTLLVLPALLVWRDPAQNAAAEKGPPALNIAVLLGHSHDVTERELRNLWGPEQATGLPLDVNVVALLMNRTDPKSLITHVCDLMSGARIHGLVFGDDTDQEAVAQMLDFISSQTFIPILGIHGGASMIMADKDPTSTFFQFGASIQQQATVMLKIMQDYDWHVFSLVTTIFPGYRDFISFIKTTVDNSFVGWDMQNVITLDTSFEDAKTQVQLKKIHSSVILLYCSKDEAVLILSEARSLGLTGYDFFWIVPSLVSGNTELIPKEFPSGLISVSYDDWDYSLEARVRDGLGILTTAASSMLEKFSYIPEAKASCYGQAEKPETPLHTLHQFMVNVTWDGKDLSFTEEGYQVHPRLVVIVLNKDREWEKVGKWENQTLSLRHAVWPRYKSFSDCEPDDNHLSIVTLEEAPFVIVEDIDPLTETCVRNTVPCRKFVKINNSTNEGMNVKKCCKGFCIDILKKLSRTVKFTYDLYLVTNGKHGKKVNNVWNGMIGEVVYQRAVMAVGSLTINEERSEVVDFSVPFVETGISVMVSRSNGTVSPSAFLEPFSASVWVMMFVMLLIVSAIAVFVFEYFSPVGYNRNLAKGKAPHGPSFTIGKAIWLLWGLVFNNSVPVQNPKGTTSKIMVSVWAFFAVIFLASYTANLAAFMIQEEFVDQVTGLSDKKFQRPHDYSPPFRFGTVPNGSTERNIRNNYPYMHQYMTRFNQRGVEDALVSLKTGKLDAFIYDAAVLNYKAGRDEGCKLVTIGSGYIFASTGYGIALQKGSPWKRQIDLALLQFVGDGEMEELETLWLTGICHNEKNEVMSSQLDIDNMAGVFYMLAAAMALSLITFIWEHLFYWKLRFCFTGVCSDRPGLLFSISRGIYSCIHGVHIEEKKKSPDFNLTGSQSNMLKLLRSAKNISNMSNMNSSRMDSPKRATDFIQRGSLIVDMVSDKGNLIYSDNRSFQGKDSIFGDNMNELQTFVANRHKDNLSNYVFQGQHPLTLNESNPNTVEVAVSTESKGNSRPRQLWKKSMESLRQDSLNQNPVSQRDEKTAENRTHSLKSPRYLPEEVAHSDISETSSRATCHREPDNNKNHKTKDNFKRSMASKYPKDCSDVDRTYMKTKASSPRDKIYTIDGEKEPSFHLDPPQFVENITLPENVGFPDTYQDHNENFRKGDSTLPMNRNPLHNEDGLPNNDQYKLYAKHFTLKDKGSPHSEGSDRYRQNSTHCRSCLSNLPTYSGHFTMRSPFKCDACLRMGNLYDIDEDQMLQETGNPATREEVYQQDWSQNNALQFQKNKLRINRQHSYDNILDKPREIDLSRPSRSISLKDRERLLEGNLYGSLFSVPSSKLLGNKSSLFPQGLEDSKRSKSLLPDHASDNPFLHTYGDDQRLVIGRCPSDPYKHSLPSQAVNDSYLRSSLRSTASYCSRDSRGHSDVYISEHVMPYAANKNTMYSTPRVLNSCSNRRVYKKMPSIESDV
Outline: (§2)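 Xenopus oocytes (stage IV–V) were injected with GluN1 plus GluN2A or GluN1 plus GluN2B cRNA (1:1) and kept 3–4 days at 18 °C. Two-electrode voltage clamp was run in saline with 2 mM CaCl2, pH 7.5. Currents were evoked by 100 µM NMDA plus 10 µM glycine, with compound co-applied at 0.01–100 µM in 10-fold steps. […] The selectivity index is the GluN1/2A IC50 divided by the GluN1/2B IC50.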

[4] = target: Glutamate NMDA receptor; Grin1/Grin2b (Rattus norvegicus, UniProt P35439+Q00960); test: Inhibition of NMDA/glycine-activated rat GluN1/Glu2B expressed in xenopus laevis oocytes at -75 mV holding potential by voltage clamp method; type: cell-based, Oocyte; outline: as §2
Sequence of Glutamate NMDA receptor; Grin1/Grin2b (Q00960 whole entry, other chains not shown): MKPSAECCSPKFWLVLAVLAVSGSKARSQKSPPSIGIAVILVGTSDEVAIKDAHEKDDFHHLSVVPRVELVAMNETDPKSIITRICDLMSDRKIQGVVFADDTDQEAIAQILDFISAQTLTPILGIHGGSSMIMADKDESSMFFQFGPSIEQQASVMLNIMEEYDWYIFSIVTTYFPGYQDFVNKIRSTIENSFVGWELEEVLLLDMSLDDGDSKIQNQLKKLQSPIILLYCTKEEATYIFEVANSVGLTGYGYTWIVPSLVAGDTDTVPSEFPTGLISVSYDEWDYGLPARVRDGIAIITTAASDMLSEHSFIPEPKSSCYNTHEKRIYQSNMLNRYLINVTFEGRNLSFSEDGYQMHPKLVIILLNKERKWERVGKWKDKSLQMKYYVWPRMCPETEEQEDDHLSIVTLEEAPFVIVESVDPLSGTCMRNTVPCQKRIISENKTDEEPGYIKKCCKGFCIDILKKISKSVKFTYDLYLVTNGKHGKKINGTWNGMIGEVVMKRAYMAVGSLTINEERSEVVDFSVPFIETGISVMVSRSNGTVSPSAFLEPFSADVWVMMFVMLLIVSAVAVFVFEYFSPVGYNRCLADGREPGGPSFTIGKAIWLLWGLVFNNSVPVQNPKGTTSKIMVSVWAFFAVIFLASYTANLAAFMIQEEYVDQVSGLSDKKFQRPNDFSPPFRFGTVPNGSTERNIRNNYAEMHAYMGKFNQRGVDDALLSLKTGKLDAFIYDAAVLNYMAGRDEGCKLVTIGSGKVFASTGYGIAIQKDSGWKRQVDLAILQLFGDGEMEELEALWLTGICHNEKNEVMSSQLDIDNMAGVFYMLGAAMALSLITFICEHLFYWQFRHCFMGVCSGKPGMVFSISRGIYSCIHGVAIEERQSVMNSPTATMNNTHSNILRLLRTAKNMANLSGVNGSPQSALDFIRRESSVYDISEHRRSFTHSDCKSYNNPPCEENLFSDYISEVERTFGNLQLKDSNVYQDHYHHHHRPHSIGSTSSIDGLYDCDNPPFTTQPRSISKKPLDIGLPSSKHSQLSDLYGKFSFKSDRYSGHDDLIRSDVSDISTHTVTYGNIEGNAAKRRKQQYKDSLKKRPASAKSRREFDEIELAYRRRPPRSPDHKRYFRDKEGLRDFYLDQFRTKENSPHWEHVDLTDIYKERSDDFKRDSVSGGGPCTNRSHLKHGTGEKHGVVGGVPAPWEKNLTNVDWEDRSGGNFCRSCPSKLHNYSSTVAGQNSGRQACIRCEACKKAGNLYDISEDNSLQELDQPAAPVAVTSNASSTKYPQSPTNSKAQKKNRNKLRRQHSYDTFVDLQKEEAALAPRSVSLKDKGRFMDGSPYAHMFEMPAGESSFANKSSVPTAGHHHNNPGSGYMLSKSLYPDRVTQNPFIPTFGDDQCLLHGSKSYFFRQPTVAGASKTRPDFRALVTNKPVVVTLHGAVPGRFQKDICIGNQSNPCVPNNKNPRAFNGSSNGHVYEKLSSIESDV

[5] = organism: Rattus norvegicus; test: Selectivity index, ratio of IC50 for NMDA/glycine-activated rat GluN1/Glu2A expressed in xenopus laevis oocytes to IC50 for NMDA/glycine-activated rat GluN1/Glu2B expressed in xenopus laevis oocytes; type: cell-based; outline: as §2
[6] = Aqueous kinetic solubility in PBS at 250 uM incubated for 24 hrs […]; type: physicochemical; details: read-out: Kinetic_solubility
[7] = Metabolic stability in mouse plasma assessed as half life at 2 uM incubated for 2 hrs by LC-MS/MS analysis; type: ADME, cell-free
Outline: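 Compound at 2 µM final (0.5% DMSO) in prewarmed mouse plasma at 37 °C. Samples taken at 0, 5, 15, 30, 60 and 120 min were quenched in cold CH3CN with internal standard, centrifuged, diluted with water and analyzed by LC-MS/MS (MRM, positive ESI). Half-life calculated from the time course.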

[8] = Metabolic stability in mouse liver microsomes assessed as half life at 5 uM preincubated for 15 mins followed by NADPH/G6P/G6PDH measured for 1 hr by LC-MS/MS analysis; type: ADME, Microsome; details: time 75 min
Outline: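 Mouse liver microsomes with compound at 5 µM final (0.1% DMSO) in 0.1 M Tris-HCl pH 7.5, preincubated 15 min at 37 °C. NADPH, G6P, G6PDH and MgCl2 were then added and incubation continued for 1 h. Samples at 0, 5, 15, 30 and 60 min were quenched in cold CH3CN with internal standard and analyzed by LC-MS/MS. A no-cofactor microsome control was run at 0 and 60 min.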

[9] = Metabolic stability in mouse liver microsomes assessed as half life at 5 uM preincubated for 15 mins followed by UDPGA/D-saccharic acid lactone measured for 1 hr by LC-MS/MS analysis; type: ADME, Microsome; details: time 75 min
Outline: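 Mouse liver microsomes with alamethicin and compound at 5 µM final (0.1% DMSO) in 0.1 M Tris-HCl pH 7.5, preincubated 15 min at 37 °C. UDPGA, p-saccharic acid lactone and MgCl2 were then added and incubation continued for 1 h. Samples at 0, 5, 15, 30 and 60 min were quenched in cold CH3CN with internal standard and analyzed by LC-MS/MS. A no-cofactor control was run at 0 and 60 min.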

[10] = Cmax in CD-1 mouse at 3 mg/kg, iv measured for 240 mins; type: ADME, organism-based; details: in vivo
Outline: (§3)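 Male CD1 mice (22–24 g) dosed IV at 3 mg/kg in PEG400/Tween 80/saline 10/10/80 v/v. Three animals per time point. Blood taken at 0, 5, 30, 60, 120 and 240 min. Plasma extracted with cold CH3CN plus internal standard and quantified by LC-MS/MS (MRM) against a 1 nM–10 µM calibration curve in blank plasma. Parameters were obtained by fitting the plasma concentration–time profile.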

[11] = Tmax in CD-1 mouse at 3 mg/kg, iv measured for 240 mins; type: ADME, organism-based; details: in vivo; outline: as §3
[12] = AUC in CD-1 mouse at 3 mg/kg, iv measured for 240 mins; type: ADME, organism-based; details: in vivo; outline: as §3
[13] = Half life in CD-1 mouse at 3 mg/kg, iv measured for 240 mins; type: ADME, organism-based; details: in vivo; outline: as §3
[14] = Volume of distribution in CD-1 mouse at 3 mg/kg, iv measured for 240 mins; type: ADME, organism-based; details: in vivo; outline: as §3
[15] = Clearance in CD-1 mouse at 3 mg/kg, iv measured for 240 mins; type: ADME, organism-based; details: in vivo; outline: as §3
[16] = Drug concentration in brain of in CD-1 mouse at 3 mg/kg, iv measured for 30 mins; type: ADME, organism-based; details: read-out: Ct
Outline: (§4)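 Male CD1 mice dosed IV at 3 mg/kg in PEG400/Tween 80/saline 10/10/80. Three mice per time point. Whole brains were homogenized in 4 vol PBS:protease inhibitor (100:1), extracted with cold CH3CN plus internal standard and measured by LC-MS/MS (MRM) against a 1 nM–10 µM calibration in naïve brain homogenate. Levels were normalized per 100 mg brain/mL, with protein content checked by BCA.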

[17] = Drug concentration in brain of in CD-1 mouse at 3 mg/kg, iv measured for 60 mins; type: ADME, organism-based; details: read-out: Ct; outline: as §4
[18] = Drug concentration in brain of in CD-1 mouse at 3 mg/kg, iv measured for 120 mins; type: ADME, organism-based; details: read-out: Ct; outline: as §4
[19] = Drug concentration in brain of in CD-1 mouse at 3 mg/kg, iv measured for 240 mins; type: ADME, organism-based; details: read-out: Ct; outline: as §4

COc1ccc2c3c1O[C@H]1C[C@@H](O)C=C[C@@]31CCN(C/C=C/CNC13CC4CC(C)(CC(C)(C4)C1)C3)C2
IC50 [1]: 115 nM | IC50 [2]: 421 nM | IC50 [3]: 14500 nM | IC50 [4]: 1320 nM | Ratio IC50 [5]: 11 | solubility kinetic at 24 h, 250 µM [6]: 237 µM (≈ 120 µg/mL) | half-life at 2 µM [7]: > 2 h | half-life at 5 µM [8]: 0.75 h | half-life at 5 µM [9]: > 1 h | Cmax [10]: 202 ng/mL | Tmax [11]: 5 min | AUC at 4 h [12]: 280 ng·h/mL | half-life [13]: 1.37 h | Vd [14]: 19 L/kg | clearance [15]: 161 mL/min/kg | concentration at 0.5 h [16]: 281 ng/g | concentration at 1 h [17]: 256 ng/g | concentration at 2 h [18]: 243 ng/g | concentration at 4 h [19]: 96 ng/g

COc1ccc2c3c1O[C@H]1C[C@@H](O)C=C[C@@]31CCN(CCCCNC13CC4CC(C)(CC(C)(C4)C1)C3)C2
IC50 [1]: 1130 nM | IC50 [2]: 1770 nM | IC50 [3]: 5740 nM | IC50 [4]: 1450 nM | Ratio IC50 [5]: 4 | solubility kinetic at 24 h, 250 µM [6]: 242 µM (≈ 123 µg/mL) | half-life at 2 µM [7]: 1.62 h | half-life at 5 µM [8]: > 1 h | half-life at 5 µM [9]: > 1 h | Cmax [10]: 208 ng/mL | Tmax [11]: 5 min | AUC at 4 h [12]: 290 ng·h/mL | half-life [13]: 20.8 h | Vd [14]: 78 L/kg | clearance [15]: 43 mL/min/kg | concentration at 0.5 h [16]: 95 ng/g | concentration at 1 h [17]: 115 ng/g | concentration at 2 h [18]: 70 ng/g | concentration at 4 h [19]: 310 ng/g

COc1ccc2c3c1O[C@H]1C[C@@H](O)C=C[C@@]31CCN(CC#CCNC13CC4CC(C)(CC(C)(C4)C1)C3)C2
IC50 [1]: 762 nM | IC50 [2]: 5080 nM | IC50 [3]: 11600 nM | IC50 [4]: 15500 nM | Ratio IC50 [5]: 0.75 | solubility kinetic at 24 h, 250 µM [6]: 230 µM (≈ 116 µg/mL) | half-life at 2 µM [7]: > 2 h | half-life at 5 µM [8]: < 0.0833 h
